From ChEMBL document CHEMBL1146920, “3-[5-(4,5-dihydro-1H-imidazol-2-yl)-furan-2-yl]phenylamine (Amifuraline), a promising reversible and selective peripheral MAO-A inhibitor” (J Med Chem, 2006)

Legend:
Monoamine oxidase = target: T1, Monoamine oxidase (Rattus norvegicus, UniProt P19643+P21396); assay: Binding affinity to I2-IBS, imidazoline binding site of MAO; format: functional
T1 sequence (P19643 whole entry): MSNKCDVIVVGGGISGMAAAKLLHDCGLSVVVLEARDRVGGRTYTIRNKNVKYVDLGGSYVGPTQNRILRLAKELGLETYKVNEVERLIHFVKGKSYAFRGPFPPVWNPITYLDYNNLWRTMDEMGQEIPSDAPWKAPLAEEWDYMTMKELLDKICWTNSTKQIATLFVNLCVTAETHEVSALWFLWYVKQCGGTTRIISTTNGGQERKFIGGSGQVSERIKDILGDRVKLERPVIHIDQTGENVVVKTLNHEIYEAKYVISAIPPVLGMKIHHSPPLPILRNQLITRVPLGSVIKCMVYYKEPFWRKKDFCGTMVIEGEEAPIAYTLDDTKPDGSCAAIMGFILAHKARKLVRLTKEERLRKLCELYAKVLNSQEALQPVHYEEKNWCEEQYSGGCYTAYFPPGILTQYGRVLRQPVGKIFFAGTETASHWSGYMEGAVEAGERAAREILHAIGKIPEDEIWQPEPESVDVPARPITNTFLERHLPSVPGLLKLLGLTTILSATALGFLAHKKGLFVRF
T1 sequence (P21396 whole entry): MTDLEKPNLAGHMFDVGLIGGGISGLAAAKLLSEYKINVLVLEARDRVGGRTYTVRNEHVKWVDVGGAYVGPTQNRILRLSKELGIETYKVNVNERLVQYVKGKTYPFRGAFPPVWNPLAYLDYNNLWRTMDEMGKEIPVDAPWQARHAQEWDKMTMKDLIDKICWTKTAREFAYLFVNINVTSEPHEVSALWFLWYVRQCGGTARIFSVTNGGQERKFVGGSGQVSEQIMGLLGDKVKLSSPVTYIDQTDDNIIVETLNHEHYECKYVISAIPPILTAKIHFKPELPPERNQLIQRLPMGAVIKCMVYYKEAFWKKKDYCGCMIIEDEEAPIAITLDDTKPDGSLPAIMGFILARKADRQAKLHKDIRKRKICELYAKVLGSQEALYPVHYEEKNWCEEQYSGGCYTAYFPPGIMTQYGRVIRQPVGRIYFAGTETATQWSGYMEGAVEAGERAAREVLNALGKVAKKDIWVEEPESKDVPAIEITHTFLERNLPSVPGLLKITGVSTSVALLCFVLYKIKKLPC

[1] = target: T2, Amine oxidase [flavin-containing] A (Rattus norvegicus, UniProt P21396); assay: Inhibition of MAO-A in rat liver assessed as inhibition of [14C]5-HT oxidation; format: functional
T2 sequence (P21396 whole entry): T1 sequence (P21396 whole entry)
Method in brief: (§1)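 Rat liver homogenized in 50 mM sodium phosphate, pH 7.5, with protease inhibitors, then filtered. 10-20 µg crude protein incubated 20 min at 37 °C with the test compound across increasing concentrations. MAO-A substrate: 200 µM [14C]5-HT. MAO-B substrate: 20 µM [14C]PEA plus 0.1 µM clorgyline. Stopped with 4 N HCl; product extracted into ethyl acetate/toluene and counted by scintillation. IC50 taken from sigmoid curves; three experiments.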

[2] = target: T2, Amine oxidase [flavin-containing] A; assay: Inhibition of MAO-A in rat liver assessed as decrease in [14C]5-HT oxidation at 10 uM after 20 mins relative to control; format: functional; conditions: read-out: Activity
Method in brief: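 Rat liver homogenate (0.5 mg/mL) in 50 mM phosphate, pH 7.4, incubated 20 min at 37 °C with 10 µM compound or vehicle. MAO-A activity read with 200 µM [14C]serotonin, before and after washing (40 000 g centrifugation, buffer wash, resuspension). Expressed as percent of unwashed vehicle-treated homogenate; duplicate experiments.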

[3] = target: T2, Amine oxidase [flavin-containing] A; assay: Residual activity at MAO-A in Sprague-Dawley rat liver at 50 mg/kg, ip; format: functional, organism-based; design: dose 50 mg/kg, route intraperitoneal; conditions: read-out: Activity
Method in brief: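 Male Sprague Dawley rats (about 250 g) received three i.p. injections of 50 mg/kg (10 mg/mL in DMSO/saline or saline) or vehicle, given 20 h, 4 h 30 min and 1 h 30 min before sacrifice. Four rats per group; three per vehicle control. Frozen liver homogenate assayed for MAO-A with 200 µM [14C]5-HT. Expressed relative to vehicle-treated animals.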

[4] = target: T3, Amine oxidase [flavin-containing] B (Rattus norvegicus, UniProt P19643); assay: Inhibition of MAO-B in rat liver assessed as inhibition of [14C]PEA oxidation in presence of 0.1 uM clorgyline; format: functional; method in brief: as §1
T3 sequence (P19643 whole entry): T1 sequence (P19643 whole entry)

[5] = target: T3, Amine oxidase [flavin-containing] B; assay: Decrease in MAO-B activity in Sprague-Dawley rat brain at 50 mg/kg, ip; format: functional, organism-based; design: dose 50 mg/kg, route intraperitoneal; conditions: in vivo
Method in brief: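 Male Sprague Dawley rats (~250 g), four per group, got three ip doses of 50 mg/kg (10 mg/mL in saline or DMSO/saline), 20 h, 4 h 30 min and 1 h 30 min before sacrifice. Brain was stored at -80 °C and homogenized in 50 mM phosphate, pH 7.5. Homogenate was incubated 20 min at 37 °C with 20 µM [14C]PEA plus 0.1 µM clorgyline. Extracted product was scintillation-counted and compared with vehicle.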

Q: With `C1=C(C2=NCCN2)CCc2ccccc21` as the molecule, how does the “Log Ki” value (Monoamine oxidase) read?
A: -7.95

Q: Which IC50 [1] does the source give for `Nc1cccc(-c2ccc(C3=NCCN3)o2)c1` [AMIFURALINE] here?
A: 600 nM

Q: What about the inhibition at 10 µM [2] of the same molecule?
A: 85%

Q: What about the activity at 50 mg/kg [3] of the same molecule?
A: 36%

Q: And the IC50 [4]?
A: 19.1 µM

Q: Which IC50 [1] does the source give for `OCc1ccc(-c2ccc(C3=NCCN3)o2)cc1` here?
A: 1200 nM

Q: What about the inhibition at 10 µM [2] of the same molecule?
A: 79%

Q: Which “Log Ki” value (Monoamine oxidase) does the source give for `c1ccc([C@H]2O[C@@H]2C2=NCCN2)cc1` (relative stereo) here?
A: -7.55

Q: How did the “Log Ki” value (Monoamine oxidase) turn out when `c1ccc(-c2ccc(C3=NCCN3)o2)cc1` [FURALINE] was run?
A: -7.68

Q: Which Activity [5] does the source give for `c1ccc(-c2ccc(C3=NCCN3)cn2)cc1` here?
A: Active

Q: What about the IC50 [1] of the same molecule?
A: 1800 nM

Q: And the inhibition at 10 µM [2]?
A: 53%

Q: Which “Log Ki” value (Monoamine oxidase) does the source give for `C(=C\c1ccccc1)/C1=NCCN1` [TRACIZOLINE] here?
A: -8.72
